Experimental data reported in ChEMBL document CHEMBL4145474, “Discovery of novel piperonyl derivatives as diapophytoene desaturase inhibitors for the treatment of methicillin-, vancomycin- and linezolid-resistant Staphylococcus aureus infections” (Eur J Med Chem, 2018).
The source made the active and inactive calls. The calls are words filed in the database; no cut-off is given here.

Assays:
[1] = molecular target: T1, 4,4'-diapophytoene desaturase (4,4'-diaponeurosporene-forming) (Staphylococcus aureus (strain Mu50 / ATCC 700699)) (UniProt Q99R76); test: Inhibition of CrtN in vancomycin-intermediate methicillin-resistant Staphylococcus aureus Mu50 assessed as bacterial survival after 6 hrs by human whole blood killing assay (reference value: 8.66%); details: Staphylococcus aureus subsp. aureus Mu50
T1 sequence (whole entry): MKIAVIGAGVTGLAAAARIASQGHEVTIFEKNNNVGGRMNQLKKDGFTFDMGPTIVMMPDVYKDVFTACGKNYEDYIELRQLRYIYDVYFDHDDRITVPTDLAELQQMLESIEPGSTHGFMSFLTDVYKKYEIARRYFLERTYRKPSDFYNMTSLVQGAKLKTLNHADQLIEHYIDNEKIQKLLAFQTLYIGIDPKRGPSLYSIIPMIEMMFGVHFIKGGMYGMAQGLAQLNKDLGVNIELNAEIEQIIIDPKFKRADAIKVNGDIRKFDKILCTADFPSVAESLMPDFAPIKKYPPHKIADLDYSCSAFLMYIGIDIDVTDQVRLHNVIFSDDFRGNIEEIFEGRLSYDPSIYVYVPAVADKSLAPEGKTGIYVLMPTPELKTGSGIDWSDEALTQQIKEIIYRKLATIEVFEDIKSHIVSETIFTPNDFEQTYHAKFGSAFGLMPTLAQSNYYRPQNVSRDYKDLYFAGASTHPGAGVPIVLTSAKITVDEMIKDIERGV
Procedure, shortened: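 Overnight cultures spun, resuspended in sterile PBS at 1 × 10⁷ CFU/mL, then mixed 1:10 with fresh whole blood from healthy human volunteers (final 1 × 10⁶ CFU/mL). Incubated 6 h at 37 °C; surviving CFU counted by plating dilutions on TSA. Two independent experiments.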

[2] = molecular target: T2, 4,4'-diapophytoene desaturase (4,4'-diaponeurosporene-forming) (Staphylococcus aureus (strain Newman)) (UniProt O07855); test: Inhibition of CrtN in wild type Staphylococcus aureus Newman assessed as decrease in bacterial survival after 6 hrs by human whole blood killing assay relative to control; details: Staphylococcus aureus subsp. aureus str. Newman
T2 sequence (whole entry): T1 sequence (whole entry)
Procedure, shortened: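 Tubes were incubated 6 h at 37 °C, then serial dilutions were plated on TSA to count surviving CFU. Two independent experiments, compared against vehicle.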

Staphylococcus aureus [3] = test: Antibacterial activity against methicillin-resistant Staphylococcus aureus USA300 LAC assessed as decrease in bacterial survival at 1 uM after 24 hrs by H2O2 killing assay; assay type: functional, organism-based
[4] = molecular target: T2, 4,4'-diapophytoene desaturase (4,4'-diaponeurosporene-forming) (Staphylococcus aureus (strain Newman)); test: Inhibition of CrtN in methicillin-resistant Staphylococcus aureus USA300 LAC assessed as bacterial survival at 1 uM after 24 hrs by H2O2 killing assay (reference value: 29.67%)
[5] = molecular target: T1, 4,4'-diapophytoene desaturase (4,4'-diaponeurosporene-forming) (Staphylococcus aureus (strain Mu50 / ATCC 700699)); test: Inhibition of CrtN in vancomycin-intermediate methicillin-resistant Staphylococcus aureus Mu50 assessed as bacterial survival at 1 uM after 24 hrs by H2O2 killing assay (reference value: 23.33%); details: Staphylococcus aureus subsp. aureus Mu50
[6] = molecular target: T2, 4,4'-diapophytoene desaturase (4,4'-diaponeurosporene-forming) (Staphylococcus aureus (strain Newman)); test: Inhibition of CrtN in wild type Staphylococcus aureus Newman assessed as decrease in bacterial survival at 1 uM after 24 hrs by H2O2 killing assay relative to control; details: Staphylococcus aureus subsp. aureus str. Newman
Procedure, shortened: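 Bacteria were grown 24 h at 37 °C in TSB with compound, DMSO vehicle or NAC, then washed twice in PBS. Each reaction held 4 × 10⁶ CFU with H₂O₂ at 1.5% final, shaken 30 min at 37 °C and 250 rpm, then quenched with 1000 U/mL catalase. Survival was counted as CFU on TSA. Two independent experiments.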

Staphylococcus aureus [7] = test: Growth inhibition of methicillin-resistant Staphylococcus aureus USA400 MW2 at 0.2 mM incubated for overnight; assay type: functional, organism-based
Procedure, shortened: (§1)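 Overnight cultures washed in PBS and diluted in TSB to OD600 ~1.0. Inoculated to a final OD600 of about 0.05 into TSB containing compound (0.2 or 0.05 mM, from a 20 mM DMSO stock) or DMSO growth control, overlaid with paraffin wax. OD600 read every 30 min during overnight incubation at 37 °C.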

Staphylococcus aureus [8] = test: Growth inhibition of vancomycin-intermediate methicillin-resistant Staphylococcus aureus Mu50 at 0.2 mM incubated for overnight; assay type: functional, organism-based; procedure, shortened: as §1
Staphylococcus aureus [9] = test: Inhibition of pigmentation in methicillin/linezolid-resistant Staphylococcus aureus NRS271 after 48 hrs by spectrophotometric method; assay type: functional, organism-based; details: NRS271, 48 h
Procedure, shortened: (§2)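 Bacteria grown in 4 mL TSB for 48 h at 37 °C with compound serially diluted from DMSO, in duplicate; DMSO vehicle control and non-pigmented CrtN mutant as reference. Cells from 3 mL of culture washed twice with 0.01 M PBS and pigment extracted into methanol. Absorbance read at 450 nm; IC50 fitted from the concentration series.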

Staphylococcus aureus [10] = test: Inhibition of pigmentation in methicillin-resistant Staphylococcus aureus USA400 MW2 after 48 hrs by spectrophotometric method; assay type: functional, organism-based; details: USA400 MW2, 48 h; procedure, shortened: as §2
[11] = Solubility of the compound in water by UV analysis; assay type: physicochemical
[12] = molecular target: T2, 4,4'-diapophytoene desaturase (4,4'-diaponeurosporene-forming) (Staphylococcus aureus (strain Newman)); test: Inhibition of Staphylococcus aureus Newman 6His-tagged CrtN expressed in Escherichia coli BL21(DE3) assessed as 4,4'-diapophytoene accumulation by UV-HPLC analysis; details: Staphylococcus aureus subsp. aureus str. Newman
Procedure, shortened: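 Substrate was E. coli-derived diapophytoene emulsified with phosphatidylcholine in 0.02 M HEPES pH 7.5. Run anaerobically (glucose oxidase 20 U/mL, catalase 20000 U/mL, glucose 2 mM final) overnight at 37 °C, stopped with methanol. Triplicate; diapophytoene monitored by HPLC at 286 nm.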

Staphylococcus aureus [13] = test: Antibacterial activity against vancomycin-intermediate methicillin-resistant Staphylococcus aureus Mu50 infected in BALB/c mouse assessed as decrease in bacterial survival in mouse liver at 0.1 to 0.4 mg, ip bid administered 4.5 days before 24 hrs bacterial infection measured after 90 hrs; assay type: functional, organism-based
Procedure, shortened: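 6–8-week-old female BALB/c mice (SPF) dosed intraperitoneally twice daily over 4.5 d at 0.1 or 0.4 mg/bid. Pre-treatment started before infection; post-treatment started 6 h after infection. Vancomycin and linezolid controls given as pre-treatment at 0.4 mg/bid. Retro-orbital inoculation: Mu50 1.1 × 10⁹ CFU, NRS271 1.8 × 10⁸ CFU. Kidneys and livers homogenised in PBS/0.01% Triton X-100 and plated on TSA for CFU.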

Staphylococcus aureus [14] = test: Antibacterial activity against wild type Staphylococcus aureus Newman infected in BALB/c mouse assessed as decrease in bacterial survival in mouse liver at 0.4 mg, ip bid administered 4.5 days before 12 hrs bacterial infection measured after 90 hrs relative to control; assay type: functional
Staphylococcus aureus [15] = test: Antibacterial activity against wild type Staphylococcus aureus Newman infected in BALB/c mouse assessed as decrease in bacterial survival in mouse liver at 0.1 mg, ip bid administered 4.5 days after 6 hrs bacterial infection measured after 90 hrs relative to control; assay type: functional
Staphylococcus aureus [16] = test: Antibacterial activity against wild type Staphylococcus aureus Newman infected in BALB/c mouse assessed as decrease in bacterial load in mouse liver at 0.1 mg, ip bid administered 4.5 days after 6 hrs bacterial infection measured after 90 hrs relative to control; assay type: functional
Procedure, shortened: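 Female BALB/c mice, 6-8 weeks old, infected retro-orbitally with 2.2 × 10⁷ CFU S. aureus Newman. Intraperitoneal dosing in 12 intervals: pre-treatment groups received a total of 50 or 200 mg/kg starting before infection; post-treatment groups received a total of 39 or 156 mg/kg starting 6 h after infection. Vehicle was ddH₂O. At 90 h post-infection, liver or kidney was homogenized in PBS/0.01% Triton X-100 and plated on TSA for CFU.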

## CN(C/C=C/C=C/c1ccc(C(F)(F)F)cc1F)Cc1ccc2c(c1)OCO2.Cl
[1]
  Survival: 0.28%
[2]
  fold change (FC): 10.9
Staphylococcus aureus [3]
  Activity: inactive
[4]
  Survival: 2.67%
[5]
  Survival: 2%
[6]
  fold change (FC): 11.7
Staphylococcus aureus [7]
  growth inhibition (GI): inactive
Staphylococcus aureus [8]
  growth inhibition (GI): inactive
Staphylococcus aureus [9]
  IC50: 4.1 nM
Staphylococcus aureus [10]
  IC50: 7.6 nM
[11]
  solubility: 8690 µg/mL
[12]
  inhibition: Active
Staphylococcus aureus [13]
  Activity: Active
Staphylococcus aureus [14]
  Activity: 98.74%
Staphylococcus aureus [15]
  Activity: 97.06%
Staphylococcus aureus [16]
  Activity: 1.53 deltalog10CFU
